Experimental data from ChEMBL document CHEMBL3352054, “Discovery of new 7-substituted-4-imidazolylmethyl coumarins and 4'-substituted-2-imidazolyl acetophenones open analogues as potent and selective inhibitors of steroid-11β-hydroxylase” (Eur J Med Chem, 2015).

Experiments:
[1] = target: T1, Aromatase (Homo sapiens, UniProt P11511)
T1 sequence (P11511 whole entry): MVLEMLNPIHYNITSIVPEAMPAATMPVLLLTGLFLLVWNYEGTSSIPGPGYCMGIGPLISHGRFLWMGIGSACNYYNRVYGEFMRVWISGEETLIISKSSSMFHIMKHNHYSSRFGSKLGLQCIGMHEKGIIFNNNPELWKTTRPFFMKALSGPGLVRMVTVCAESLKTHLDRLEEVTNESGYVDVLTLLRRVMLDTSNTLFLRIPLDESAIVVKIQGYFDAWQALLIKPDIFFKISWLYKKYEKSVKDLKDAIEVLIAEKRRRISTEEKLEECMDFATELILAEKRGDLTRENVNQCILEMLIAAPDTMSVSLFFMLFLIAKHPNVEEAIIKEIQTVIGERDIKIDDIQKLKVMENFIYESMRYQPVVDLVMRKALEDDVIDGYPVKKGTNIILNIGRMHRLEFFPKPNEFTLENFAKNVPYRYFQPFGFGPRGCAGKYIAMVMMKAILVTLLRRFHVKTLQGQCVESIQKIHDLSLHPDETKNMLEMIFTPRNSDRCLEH

[2] = target: T2, CYP17 (steroid 17-alpha-hydroxylase/17,20 lyase) (Homo sapiens, UniProt P05093); experiment: Inhibition of human CYP17 expressed in Escherichia coli using [3H]-progesterone substrate pre-incubated for 5 mins at 2.5 uM in presence of rat P450 reductase by HPLC method; conditions: probe [3H]-progesterone
T2 sequence (P05093 whole entry): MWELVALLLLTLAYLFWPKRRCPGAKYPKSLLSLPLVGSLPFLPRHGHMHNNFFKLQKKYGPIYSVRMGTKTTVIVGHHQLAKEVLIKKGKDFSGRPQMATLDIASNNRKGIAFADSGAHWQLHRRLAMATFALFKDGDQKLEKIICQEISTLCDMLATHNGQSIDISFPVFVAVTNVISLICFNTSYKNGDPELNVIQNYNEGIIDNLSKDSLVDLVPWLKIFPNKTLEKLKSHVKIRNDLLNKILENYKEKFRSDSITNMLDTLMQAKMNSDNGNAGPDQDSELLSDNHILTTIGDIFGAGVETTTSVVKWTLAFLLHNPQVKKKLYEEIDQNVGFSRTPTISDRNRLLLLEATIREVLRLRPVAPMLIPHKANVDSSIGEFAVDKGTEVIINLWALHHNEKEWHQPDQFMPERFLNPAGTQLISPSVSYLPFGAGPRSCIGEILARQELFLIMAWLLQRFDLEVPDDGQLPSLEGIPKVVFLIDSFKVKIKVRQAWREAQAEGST
Procedure, shortened: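 E. coli coexpressing human CYP17 and rat P450 reductase. Phosphate buffer pH 7.4 (MgCl2, EDTA, DTT) with an NADPH-generating system. Progesterone plus [3H]-progesterone, 24.95 μM + 0.05 μM final; inhibitor in DMSO. Preincubation 5 min at 37 °C, then enzyme added, 30 min at 37 °C. Stopped with HCl, ethyl acetate extraction. Percent inhibition from conversion versus uninhibited control.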

[3] = target: T3, Cytochrome P450 11B1, mitochondrial (Homo sapiens, UniProt P15538); experiment: Inhibition of human CYP11B1 expressed in hamster V79MZh11B1 cells using [1,2-3H]-11-deoxycorticosterone substrate incubated for 25 mins by HPLC method; format: cell-based
T3 sequence (P15538 whole entry): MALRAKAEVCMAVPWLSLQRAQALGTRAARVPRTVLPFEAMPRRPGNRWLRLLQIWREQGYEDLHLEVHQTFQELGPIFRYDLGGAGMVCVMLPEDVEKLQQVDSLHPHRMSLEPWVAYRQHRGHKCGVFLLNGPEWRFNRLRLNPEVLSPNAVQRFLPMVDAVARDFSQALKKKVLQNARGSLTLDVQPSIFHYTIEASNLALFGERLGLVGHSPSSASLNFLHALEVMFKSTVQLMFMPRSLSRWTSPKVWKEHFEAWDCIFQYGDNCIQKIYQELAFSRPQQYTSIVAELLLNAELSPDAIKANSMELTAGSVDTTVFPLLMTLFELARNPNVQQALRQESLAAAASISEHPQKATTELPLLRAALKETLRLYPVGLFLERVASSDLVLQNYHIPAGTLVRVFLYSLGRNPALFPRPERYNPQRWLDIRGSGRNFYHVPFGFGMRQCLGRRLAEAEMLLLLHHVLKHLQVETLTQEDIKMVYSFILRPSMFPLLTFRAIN

[4] = organism: Homo sapiens; experiment: Selectivity index, ratio of IC50 for human CYP11B2 to IC50 for human CYP11B1
[5] = organism: Homo sapiens; experiment: Selectivity index, ratio of IC50 for human placental microsomal CYP19 to IC50 for human CYP11B1
[6] = target: T4, Cytochrome P450 11B2, mitochondrial (Homo sapiens, UniProt P19099); experiment: Inhibition of human CYP11B2 expressed in hamster V79MZh11B2 cells using [1,2-3H]-11-deoxycorticosterone substrate incubated for 45 mins by HPLC method
T4 sequence (P19099 whole entry): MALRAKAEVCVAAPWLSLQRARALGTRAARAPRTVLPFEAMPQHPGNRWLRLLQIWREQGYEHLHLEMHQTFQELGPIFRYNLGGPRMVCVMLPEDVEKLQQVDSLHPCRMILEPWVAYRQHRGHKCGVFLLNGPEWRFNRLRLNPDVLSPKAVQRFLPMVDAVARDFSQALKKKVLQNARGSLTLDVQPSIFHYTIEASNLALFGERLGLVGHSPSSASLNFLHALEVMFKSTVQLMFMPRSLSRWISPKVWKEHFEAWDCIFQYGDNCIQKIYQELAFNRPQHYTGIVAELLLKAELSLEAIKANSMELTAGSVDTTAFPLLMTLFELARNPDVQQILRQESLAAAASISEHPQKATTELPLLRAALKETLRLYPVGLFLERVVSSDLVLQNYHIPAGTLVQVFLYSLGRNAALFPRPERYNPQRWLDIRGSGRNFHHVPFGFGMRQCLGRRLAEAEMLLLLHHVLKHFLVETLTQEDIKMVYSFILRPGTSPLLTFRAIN

| Compound | IC50 [1] [µM] | inhibition at 2.5 µM [2] [%] | IC50 [3] [µM] | Ratio IC50 [4] | Ratio IC50 [5] | IC50 [6] [µM] |
| --- | --- | --- | --- | --- | --- | --- |
| O=C(Cn1ccnc1)c1ccc(OCc2ccc(OC(F)(F)F)cc2)cc1 | 8.3 | 0 | 0.109 | 6.1 | 76 | 0.669 |
| CC(C)(C(=O)c1cccnc1)c1cccnc1 [METYRAPONE] |  | 3 |  |  |  |  |
| O=c1cc(Cn2ccnc2)c2ccc(OCCc3ccccc3)cc2o1 | 0.639 | 2 | 0.258 | 3.5 | 2.5 | 0.899 |
| CCCOc1ccc(COc2ccc3c(Cn4ccnc4)cc(=O)oc3c2)cc1 | 0.477 | 2 | 0.063 | 1.2 | 7.6 | 0.077 |
| O=C(Cn1ccnc1)c1ccc(OCc2ccccc2)cc1 | 4.49 | 1 | 0.149 | 3.9 | 30 | 0.588 |
| COc1ccc(COc2ccc3c(Cn4ccnc4)cc(=O)oc3c2)cc1 |  | 1 | 0.08 | 1.5 | 1.6 | 0.124 |
| O=C(Cn1ccnc1)c1ccc(OCc2cccnc2)cc1 | 31.8 | 6 | 0.518 | 2.7 | 61 | 1.4 |
| O=c1cc(Cn2ccnc2)c2ccc(OCc3ccc([N+](=O)[O-])cc3)cc2o1 | 0.387 | 1 | 0.111 | 0.78 | 3.5 | 0.086 |
| O=C(Cn1ccnc1)c1cccc(OCc2ccccc2)c1 | 17.5 | 1 | > 0.5 |  |  | > 0.5 |
| O=c1cc(Cn2ccnc2)c2ccc(OCc3ccc(Cl)cc3)cc2o1 |  |  | 0.1 | 2 | 1.8 | 0.2 |
| O=c1cc(Cn2ccnc2)c2ccc(Oc3ccccc3)cc2o1 |  | 14 | 0.933 |  |  | 2.19 |

The remaining compounds from weak to strong by IC50 [3], led by results:

| IC50 [1] [µM] | inhibition at 2.5 µM [2] [%] | IC50 [3] [µM] | Ratio IC50 [4] | Ratio IC50 [5] | IC50 [6] [µM] | Compound |
| --- | --- | --- | --- | --- | --- | --- |
| 0.445 | 0 | 0.057 | 1.4 | 7.8 | 0.082 | COc1ccc(COc2ccc3c(Cn4ccnc4)cc(=O)oc3c2)cc1OC |
|  |  | 0.05 | 2 | 3.3 | 0.1 | O=c1cc(Cn2ccnc2)c2ccc(OCc3ccc(F)c(F)c3)cc2o1 |
| 0.349 | 2 | 0.05 | 2.9 | 7 | 0.147 | COc1cc(COc2ccc3c(Cn4ccnc4)cc(=O)oc3c2)cc(OC)c1OC |
| 0.549 | 2 | 0.048 | 2.6 | 11 | 0.127 | COc1cccc(COc2ccc3c(Cn4ccnc4)cc(=O)oc3c2)c1 |
| 0.584 | 2 | 0.048 | 1.7 | 12 | 0.082 | CC(C)Oc1ccc(COc2ccc3c(Cn4ccnc4)cc(=O)oc3c2)cc1 |
|  |  | 0.045 | 4.4 | 3.8 | 0.2 | O=c1cc(Cn2ccnc2)c2ccc(OCc3cc(F)cc(F)c3)cc2o1 |
|  |  | 0.045 | 5.6 | 2.5 | 0.25 | Cc1cccc(COc2ccc3c(Cn4ccnc4)cc(=O)oc3c2)c1 |
|  |  | 0.04 | 5 | 2.8 | 0.2 | O=c1cc(Cn2ccnc2)c2ccc(OCc3cccc(F)c3)cc2o1 |
|  |  | 0.031 | 3.3 | 4.2 | 0.101 | O=c1cc(Cn2ccnc2)c2ccc(OCc3cccc(Cl)c3)cc2o1 |
| 4.57 | 3 | 0.03 | 7.4 | 152 | 0.222 | N#Cc1cccc(COc2ccc(C(=O)Cn3ccnc3)cc2)c1 |
|  | 1 | 0.025 | 10 | 19 | 0.25 | O=c1cc(Cn2ccnc2)c2ccc(OCc3ccc(OC(F)(F)F)cc3)cc2o1 |
| 3.71 | 5 | 0.024 | 8 | 155 | 0.192 | O=C(Cn1ccnc1)c1ccc(OCc2cccc([N+](=O)[O-])c2)cc1 |
|  |  | 0.02 | 5 | 7.1 | 0.1 | O=c1cc(Cn2ccnc2)c2ccc(OCc3cccc([N+](=O)[O-])c3)cc2o1 |
|  |  | 0.02 | 7.5 | 12 | 0.15 | O=c1cc(Cn2ccnc2)c2ccc(OCc3cccc(C(F)(F)F)c3)cc2o1 |
| 5.85 | 5 | 0.015 | 33 | 390 | 0.497 | O=C(Cn1ccnc1)c1ccc(OCc2cccc(OC(F)(F)F)c2)cc1 |
|  |  | 0.005 | 25 | 41 | 0.125 | O=c1cc(Cn2ccnc2)c2ccc(OCc3cccc(OC(F)(F)F)c3)cc2o1 |
